Measurements from ChEMBL document CHEMBL2384910, “Lead optimization of 5-amino-6-(2,2-dimethyl-5-oxo-4-phenylpiperazin-1-yl)-4-hydroxyhexanamides to reduce a cardiac safety issue: discovery of DS-8108b, an orally active renin inhibitor” (Bioorg Med Chem, 2013).
The source made the active and inactive calls. The calls are words filed in the database; no cut-off is given here.

How the values were obtained:
[1] = Plasma concentration in beagle dog at 0.5 mg/kg/min, iv after 30 mins; assay type: ADME, organism-based, Canis lupus familiaris; parameters: route intravenous
Procedure, shortened: (§1)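 Anesthetized dogs; after ECG parameters stabilized, compound infused iv continuously at 0.5 mg/kg/min for 1 h. ECG changes at 30 min as % change from baseline; 2 mL blood drawn from left femoral artery for plasma drug concentration.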

Oryctolagus cuniculus [2] = assay: Cardiotoxicity in anesthetized New Zealand White rabbit assessed as change in QRS width at 1 mg/kg/min, iv after 10 mins relative to baseline; assay type: toxicity, organism-based; parameters: route intravenous; conditions: in vivo
Procedure, shortened: (§2)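 Female NZW rabbits anesthetized with ketamine 35 mg/kg ip plus xylazine 5 mg/kg ip, tracheotomized, ventilated with room air. ECG and systemic pressure monitored; HR, PR, QRS, QT, QTc quantified. After stabilization, continuous iv infusion 1 mg/kg/min for 1 h; values at 10 min as % change from baseline.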

Cynomolgus monkey [3] = assay: Cardiotoxicity in conscious cynomolgus monkey assessed as change in QTc interval at 1000 mg/kg, po after 4 hrs relative to baseline; conditions: in vivo
Cynomolgus monkey [4] = assay: Cardiotoxicity in conscious cynomolgus monkey assessed as change in QRS width at 1000 mg/kg, po after 4 hrs relative to baseline; conditions: in vivo
Cynomolgus monkey [5] = assay: Inhibition of renin in po dosed furosemide pretreated cynomolgus monkey plasma after 1 to 24 hrs; assay type: functional, organism-based; conditions: Macaca fascicularis
Procedure, shortened: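 Cynomolgus monkeys pretreated with furosemide given single oral dose 1, 3 or 10 mg/kg or vehicle 1% methylcellulose. Venous blood into EDTA-2Na tubes at 1, 2, 4, 8, 24 h, chilled, centrifuged cold, plasma frozen; plasma renin activity by radioimmunoassay.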

Oryctolagus cuniculus [6] = assay: Cardiotoxicity in anesthetized New Zealand White rabbit assessed as change in QTc interval at 1 mg/kg/min, iv after 10 mins relative to baseline; assay type: toxicity, organism-based; parameters: route intravenous; conditions: in vivo; procedure, shortened: as §2
CYP3A4 = CYP3A4 (Homo sapiens, UniProt P08684); assay: Inhibition of CYP3A4 in human liver microsomes assessed as residual activity at 100 uM by LC/MS analysis; assay type: ADME, Microsome; conditions: read-out: Activity
Cynomolgus monkey [7] = assay: Inhibition of renin in furosemide pretreated cynomolgus monkey assessed as reduction in mean arterial blood pressure at 1 to 10 mg/kg, po up to 24 hrs; assay type: functional, organism-based; conditions: Macaca fascicularis
Procedure, shortened: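 Conscious freely moving telemetered cynomolgus monkeys (n = 6), furosemide 5 mg/kg/day im for 3 days before dosing; fasted from morning, fed ≥8 h post-dose. Oral 1, 3, 10 mg/kg or 1% methylcellulose, crossover design; arterial pressure recorded from −3 to 24 h; hourly mean MAP; mean ± SEM.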

Heart [8] = assay: Cardiotoxicity in New Zealand White rabbit heart assessed as change in […] at 100 uM after 20 mins relative to baseline; assay type: toxicity, tissue-based, Oryctolagus cuniculus
Procedure, shortened: (§3)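 Isolated Langendorff-perfused hearts from female NZW rabbits anesthetized with thiopental 30 mg/kg iv; heart excised into chilled Krebs-Henseleit solution. After parameters stabilized, compound perfused at 10, 30 and 100 µM for 20 min; ECG changes expressed as % change from baseline.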

[9] = Plasma concentration cynomolgus monkey at 1000 mg/kg, po after 4 hrs; assay type: ADME, organism-based, Macaca fascicularis; parameters: dose 1000 mg/kg, route oral
Cynomolgus monkey [10] = assay: Cardiotoxicity in conscious cynomolgus monkey assessed as change in heart rate at 1000 mg/kg, po after 4 hrs relative to baseline; conditions: in vivo
Renin = target: T1, Renin (Homo sapiens, UniProt P00797); assay: Inhibition of human recombinant renin using Arg-Glu(EDANS)-Ile-His-Pro-Phe-His-Leu-Val-Ile-His-Thr-Lys (DABCYL)-Arg as substrate incubated for 10 mins prior to substrate addition measured after 90 mins by fluorescence assay
T1 sequence (P00797 whole entry): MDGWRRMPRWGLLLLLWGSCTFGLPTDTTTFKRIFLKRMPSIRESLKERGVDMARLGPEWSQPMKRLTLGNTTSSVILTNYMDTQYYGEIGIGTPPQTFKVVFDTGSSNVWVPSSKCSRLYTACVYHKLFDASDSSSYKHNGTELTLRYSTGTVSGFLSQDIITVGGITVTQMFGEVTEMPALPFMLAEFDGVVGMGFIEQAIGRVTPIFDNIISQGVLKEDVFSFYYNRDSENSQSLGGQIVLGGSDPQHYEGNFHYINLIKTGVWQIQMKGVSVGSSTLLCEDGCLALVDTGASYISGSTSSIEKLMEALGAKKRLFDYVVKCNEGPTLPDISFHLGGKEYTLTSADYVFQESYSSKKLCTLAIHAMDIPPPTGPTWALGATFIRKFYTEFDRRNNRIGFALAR
Procedure, shortened: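 Trypsin-activated recombinant human renin in 50 mM Tris-HCl pH 7.9, 100 mM NaCl, preincubated with compound 10 min at room temperature; FRET substrate Arg-Glu(EDANS)…Lys(DABCYL)-Arg added, 90 min at 37 °C.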

Rattus norvegicus = assay: Cardiotoxicity in Sprague-Dawley rat electrophysiology model assessed as QRS complex abnormalities at 10 mg/kg, iv by ECG analysis; assay type: toxicity, organism-based; parameters: dose 10 mg/kg, route intravenous; conditions: in vivo
Procedure, shortened: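 Male Sprague-Dawley rats anesthetized with inactin 100 mg/kg ip; surface lead II ECG recorded continuously. Compounds given as iv bolus via right jugular vein catheter after stabilization; QRS complex abnormality scored as no, moderate or severe change; n = 2 at 10 mg/kg.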

Heart [11] = assay: Cardiotoxicity in New Zealand White rabbit heart assessed as change in QRS width at 100 uM after 20 mins relative to baseline; assay type: toxicity, tissue-based, Oryctolagus cuniculus; procedure, shortened: as §3
Canis familiaris [12] = assay: Cardiotoxicity in anesthetized beagle dog assessed as change in heart rate at 0.5 mg/kg/min, iv after 30 mins relative to baseline; assay type: toxicity, organism-based, Canis lupus familiaris; parameters: route intravenous; conditions: in vivo, 0.5 h; procedure, shortened: as §1
Oryctolagus cuniculus [13] = organism: Oryctolagus cuniculus; assay: Cardiotoxicity in New Zealand White rabbit heart assessed as change in QTc interval at 100 uM after 20 mins relative to baseline; assay type: toxicity; conditions: ex_vivo; procedure, shortened: as §3
Canis familiaris [14] = assay: Cardiotoxicity in anesthetized beagle dog assessed as change in QTc interval at 0.5 mg/kg/min, iv after 30 mins relative to baseline; assay type: toxicity, organism-based, Canis lupus familiaris; parameters: route intravenous; conditions: in vivo, 0.5 h; procedure, shortened: as §1
Heart [15] = assay: Cardiotoxicity in New Zealand White rabbit heart assessed as change in heart rate at 100 uM after 20 mins relative to baseline; assay type: toxicity, tissue-based, Oryctolagus cuniculus; procedure, shortened: as §3
Oryctolagus cuniculus [16] = assay: Cardiotoxicity in anesthetized New Zealand White rabbit assessed as change in […] at 1 mg/kg/min, iv after 10 mins relative to baseline; assay type: toxicity, organism-based; parameters: route intravenous; conditions: in vivo; procedure, shortened: as §2
Canis familiaris [17] = assay: Cardiotoxicity in anesthetized beagle dog assessed as change in QRS width at 0.5 mg/kg/min, iv after 30 mins relative to baseline; assay type: toxicity, organism-based, Canis lupus familiaris; parameters: route intravenous; conditions: in vivo, 0.5 h; procedure, shortened: as §1
[18] = target: Sodium channel protein type 5 subunit alpha (Homo sapiens, UniProt Q14524); assay: Inhibition of human voltage-gated Na channel 1.5 expressed in HEK293 cells at 100 uM after 2 mins by patch clamp technique; assay type: cell-based; conditions: hek293, 2 min
Procedure, shortened: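 HEK293 cells stably expressing hNav1.5; automated patch clamp. 20 ms pulses to −10 mV from −120 mV holding at 1 Hz continuously; peak sodium current measured; compound incubated 2 min.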

Canis familiaris [19] = assay: Cardiotoxicity in anesthetized beagle dog assessed as change in […] at 0.5 mg/kg/min, iv after 30 mins relative to baseline; assay type: toxicity, organism-based, Canis lupus familiaris; parameters: route intravenous; conditions: in vivo, 0.5 h; procedure, shortened: as §1
Oryctolagus cuniculus [20] = assay: Cardiotoxicity in anesthetized New Zealand White rabbit assessed as change in heart rate at 1 mg/kg/min, iv after 10 mins relative to baseline; assay type: toxicity, organism-based; parameters: route intravenous; conditions: in vivo; procedure, shortened: as §2

CYP3A4, sequence (P08684 whole entry): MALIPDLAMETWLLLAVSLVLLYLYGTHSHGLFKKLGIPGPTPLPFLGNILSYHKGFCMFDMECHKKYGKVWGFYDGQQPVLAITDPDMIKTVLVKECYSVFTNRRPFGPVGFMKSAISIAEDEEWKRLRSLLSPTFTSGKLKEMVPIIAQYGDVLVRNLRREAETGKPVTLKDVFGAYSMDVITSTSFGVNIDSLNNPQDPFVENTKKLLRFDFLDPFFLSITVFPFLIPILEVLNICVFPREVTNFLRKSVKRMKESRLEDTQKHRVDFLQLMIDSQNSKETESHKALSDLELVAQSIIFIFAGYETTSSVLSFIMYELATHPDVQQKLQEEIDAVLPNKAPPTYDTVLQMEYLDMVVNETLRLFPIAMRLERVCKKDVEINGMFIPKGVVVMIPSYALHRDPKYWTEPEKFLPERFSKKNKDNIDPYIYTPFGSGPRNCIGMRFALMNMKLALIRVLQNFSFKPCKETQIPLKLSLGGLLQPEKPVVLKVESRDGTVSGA
Sodium channel protein type 5 subunit alpha, sequence (Q14524 whole entry): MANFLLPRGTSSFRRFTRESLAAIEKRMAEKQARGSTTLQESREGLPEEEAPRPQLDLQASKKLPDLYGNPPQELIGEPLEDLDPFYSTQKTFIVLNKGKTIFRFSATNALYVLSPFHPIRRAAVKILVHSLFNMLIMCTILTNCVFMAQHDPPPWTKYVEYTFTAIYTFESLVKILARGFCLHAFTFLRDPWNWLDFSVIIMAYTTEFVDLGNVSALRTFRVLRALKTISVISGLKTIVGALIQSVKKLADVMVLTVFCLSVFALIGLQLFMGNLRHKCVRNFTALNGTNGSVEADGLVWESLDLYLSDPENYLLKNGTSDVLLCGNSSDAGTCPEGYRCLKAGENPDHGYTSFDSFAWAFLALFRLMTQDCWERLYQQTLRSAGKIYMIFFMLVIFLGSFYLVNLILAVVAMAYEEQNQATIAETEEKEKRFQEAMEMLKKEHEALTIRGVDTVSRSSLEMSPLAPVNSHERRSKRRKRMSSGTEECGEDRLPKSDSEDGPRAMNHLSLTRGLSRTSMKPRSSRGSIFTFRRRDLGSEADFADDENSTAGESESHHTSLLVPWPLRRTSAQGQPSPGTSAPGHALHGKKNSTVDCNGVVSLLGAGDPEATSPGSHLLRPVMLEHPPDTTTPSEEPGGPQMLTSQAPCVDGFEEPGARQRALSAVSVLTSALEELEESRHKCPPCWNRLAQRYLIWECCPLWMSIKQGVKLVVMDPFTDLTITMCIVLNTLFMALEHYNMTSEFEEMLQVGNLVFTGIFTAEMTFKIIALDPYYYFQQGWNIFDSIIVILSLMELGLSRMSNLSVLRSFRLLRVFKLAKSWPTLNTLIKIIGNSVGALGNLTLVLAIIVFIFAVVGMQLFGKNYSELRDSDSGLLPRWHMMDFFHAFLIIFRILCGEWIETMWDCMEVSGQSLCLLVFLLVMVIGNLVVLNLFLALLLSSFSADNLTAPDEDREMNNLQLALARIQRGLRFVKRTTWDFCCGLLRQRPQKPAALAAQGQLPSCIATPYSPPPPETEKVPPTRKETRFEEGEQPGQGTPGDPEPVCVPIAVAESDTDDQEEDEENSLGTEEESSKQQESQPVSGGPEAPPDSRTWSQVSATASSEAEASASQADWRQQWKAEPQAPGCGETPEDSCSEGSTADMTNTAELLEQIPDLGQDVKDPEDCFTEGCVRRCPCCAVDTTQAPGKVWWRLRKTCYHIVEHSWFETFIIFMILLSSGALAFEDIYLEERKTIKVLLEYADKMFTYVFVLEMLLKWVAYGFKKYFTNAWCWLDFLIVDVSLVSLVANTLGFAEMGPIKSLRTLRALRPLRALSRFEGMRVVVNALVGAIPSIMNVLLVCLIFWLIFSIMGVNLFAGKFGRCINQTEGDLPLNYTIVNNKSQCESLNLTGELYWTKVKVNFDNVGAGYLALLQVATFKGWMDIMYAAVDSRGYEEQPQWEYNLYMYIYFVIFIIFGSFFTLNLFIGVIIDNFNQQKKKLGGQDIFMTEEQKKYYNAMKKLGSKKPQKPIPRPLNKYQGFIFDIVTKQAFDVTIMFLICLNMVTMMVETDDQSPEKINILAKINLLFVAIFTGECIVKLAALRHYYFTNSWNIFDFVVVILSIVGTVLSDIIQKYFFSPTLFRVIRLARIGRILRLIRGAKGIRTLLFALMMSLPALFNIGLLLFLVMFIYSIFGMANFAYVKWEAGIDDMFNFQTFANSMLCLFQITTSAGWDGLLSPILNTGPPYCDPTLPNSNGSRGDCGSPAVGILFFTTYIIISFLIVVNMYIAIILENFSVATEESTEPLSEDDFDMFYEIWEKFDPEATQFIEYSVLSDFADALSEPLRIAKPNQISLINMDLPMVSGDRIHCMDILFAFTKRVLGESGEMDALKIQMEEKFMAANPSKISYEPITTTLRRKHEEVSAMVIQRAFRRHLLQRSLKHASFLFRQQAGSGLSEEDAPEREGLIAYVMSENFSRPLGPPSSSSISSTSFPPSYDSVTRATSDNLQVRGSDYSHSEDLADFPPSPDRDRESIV

Compound CC[C@H](C[C@H](O)[C@@H](N)CN1CC(=O)N(c2ccccc2Cl)CC1(C)C)C(=O)N[C@H]1C2CC3CC1C[C@](O)(C3)C2.O=C(O)/C=C/C(=O)O has a concentration at 0.5 h [1] of 38100 ng/mL, an Activity (Oryctolagus cuniculus [2]) of -1.3% and an Activity (Cynomolgus monkey [3]) of -0.4%. For the same compound, the Activity (Cynomolgus monkey [4]) was -7.6%, the inhibition (Cynomolgus monkey [5]) was “Dose-dependent effect” and the Activity (Oryctolagus cuniculus [6]) was 2.7%. For the same compound, the activity at 100 µM (CYP3A4) was 77.9%, the inhibition (Cynomolgus monkey [7]) was “Active” and the Activity (Heart [8]) was 1.7%. The concentration at 4 h [9] was 5400 ng/mL, the Activity (Cynomolgus monkey [10]) was -4.2% and the IC50 (Renin) was 0.9 nM. The Activity (Rattus norvegicus) was “Non-toxic”, the Activity (Heart [11]) was 1.7% and the Activity (Canis familiaris [12]) was -5.4%. It also gave an Activity (Oryctolagus cuniculus [13]) of -3.2%, an Activity (Canis familiaris [14]) of -1.4% and an Activity (Heart [15]) of -5.8%. The Activity (Oryctolagus cuniculus [16]) was -1.3%, the Activity (Canis familiaris [17]) was 5.8% and the “inhibition (INH)” value [18] was “Not Active”. The Activity (Canis familiaris [19]) was -1.5% and the Activity (Oryctolagus cuniculus [20]) was 3.9%.
